In ChEMBL document CHEMBL3352791, “Thioaryl naphthylmethanone oxime ether analogs as novel anticancer agents” (J Med Chem, 2014) one finds Activity, IC50 and inhibition data, which are given here for two compounds.

Activity calls are given as the source filed them. The calls are words filed in the database; no cut-off is given here.

Test [1] has as its system MCF7. In words: Cell cycle arrest in human […] MCF7 cells assessed as accumulation at S phase at 5 uM by propidium iodide staining by FACS analysis (reference value: 24.76%). Format: functional. In general terms: Flow cytometry measures light scatter and fluorescence of single cells or particles in a stream.
Test [2] relates to MDA-MB-231. In words: Cell cycle arrest in human […] cells assessed as accumulation at G1 phase at 5 uM by propidium iodide staining by FACS analysis (reference value: 63.74%). Format: functional.
The nature of test [3]: Cytotoxicity against human MCF10A cells after 72 hrs by MTT assay. In kind it is ADME, cell-based. Particulars: MCF-10A.
The test system of test [4] is MCF7. In words: Cell cycle arrest in human […] cells assessed as accumulation at subG1 phase at 7.5 uM by propidium iodide staining by FACS analysis (reference value: 0.1%). Format: functional.
Test [5] relates to MDA-MB-231. As to the kind of experiment: Antiinvasion activity in human MDA-MB-231 cells assessed as inhibition of FBS-induced cell invaded to matrigel coated invasion chamber at 1 uM after 24 hrs by Transwell invasion assay. In kind it is functional, cell-based.
In test [6] the target is Epidermal growth factor receptor (Homo sapiens) (UniProt P00533). As to the kind of experiment: Inhibition of EGF-induced EGFR phosphorylation at Tyr1173 in human MDA-MB-231 cells at 0.1 uM by ELISA. Format: cell-based. The method in brief: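 MDA-MB-231 cells pretreated 1 h in serum-free medium, then EGF-stimulated for 15 min and lysed. Equal lysate protein (Bradford) assayed by ELISA kits for p-EGFR (Tyr1068, Tyr845, Tyr1173) and p-HER2. Absorbance read at 450 nm, normalized to total EGFR or HER2.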
Sequence of Epidermal growth factor receptor (Homo sapiens) (P00533 whole entry): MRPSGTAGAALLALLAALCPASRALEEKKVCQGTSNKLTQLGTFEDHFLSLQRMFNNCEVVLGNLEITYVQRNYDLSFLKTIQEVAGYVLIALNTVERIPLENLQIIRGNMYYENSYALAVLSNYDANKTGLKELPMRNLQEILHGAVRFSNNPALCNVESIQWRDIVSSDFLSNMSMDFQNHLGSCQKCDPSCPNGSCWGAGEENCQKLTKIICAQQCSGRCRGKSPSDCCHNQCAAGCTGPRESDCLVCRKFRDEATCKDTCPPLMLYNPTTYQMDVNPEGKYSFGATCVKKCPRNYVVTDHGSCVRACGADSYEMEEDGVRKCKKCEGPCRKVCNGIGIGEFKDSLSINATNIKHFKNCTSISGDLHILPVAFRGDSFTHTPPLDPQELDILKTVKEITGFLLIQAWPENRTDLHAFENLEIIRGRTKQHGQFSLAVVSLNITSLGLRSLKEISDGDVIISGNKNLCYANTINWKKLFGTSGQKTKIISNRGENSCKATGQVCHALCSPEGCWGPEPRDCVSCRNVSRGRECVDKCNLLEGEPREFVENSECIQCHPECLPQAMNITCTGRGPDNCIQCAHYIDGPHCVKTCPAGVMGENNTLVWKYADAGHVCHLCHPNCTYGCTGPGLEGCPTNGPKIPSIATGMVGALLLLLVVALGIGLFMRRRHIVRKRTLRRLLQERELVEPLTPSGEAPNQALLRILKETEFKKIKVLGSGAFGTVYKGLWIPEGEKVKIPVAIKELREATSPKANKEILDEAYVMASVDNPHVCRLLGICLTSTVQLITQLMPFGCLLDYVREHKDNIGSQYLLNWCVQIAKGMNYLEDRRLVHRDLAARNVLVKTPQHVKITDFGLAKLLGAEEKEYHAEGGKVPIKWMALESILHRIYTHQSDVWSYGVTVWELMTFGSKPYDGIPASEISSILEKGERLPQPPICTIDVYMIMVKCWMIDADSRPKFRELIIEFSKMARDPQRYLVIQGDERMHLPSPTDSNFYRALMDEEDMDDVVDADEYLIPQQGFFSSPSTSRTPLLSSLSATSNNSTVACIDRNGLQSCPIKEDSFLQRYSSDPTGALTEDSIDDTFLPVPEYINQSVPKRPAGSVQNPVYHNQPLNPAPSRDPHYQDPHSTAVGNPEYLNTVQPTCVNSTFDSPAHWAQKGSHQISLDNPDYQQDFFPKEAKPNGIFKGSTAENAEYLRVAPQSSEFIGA
In general terms: ELISA stands for enzyme-linked immunosorbent assay.

The subject of test [7] is MDA-MB-231. In words: Inhibition of VEGF-C expression in human MDA-MB-231 cells at 1 uM after 24 hrs by qPCR analysis. Format: functional, cell-based. The method in brief: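 Gene expression was measured by qPCR in MDA-MB-231 breast cancer cells treated with 1µM compound. GAPDH served as the housekeeping internal control.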
In general terms: Quantitative PCR measures a nucleic acid by following its amplification.

The target in test [8] is Proto-oncogene tyrosine-protein kinase Src (Homo sapiens) (UniProt P12931). As to the kind of experiment: Inhibition of cSRC (unknown origin) at 10 uM. The method in brief: (§1)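 Cell-free kinase profiling was run as a standard 33P-ATP-based in vitro kinase assay.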
The target of test [9] is High affinity 3',5'-cyclic-AMP phosphodiesterase 7A (Homo sapiens) (UniProt Q13946). In words: Inhibition of PDE7A (unknown origin) activity at 1 to 10 uM. The method in brief:
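Recombinant PDE isoform activity was read by fluorescence polarization. A binding reagent complexes with the nucleotide monophosphate that the phosphodiesterase generates from cAMP/cGMP, and this raises the polarization of the labelled substrate. Reference standards were PDE1A3 10µM IBMX, PDE2A3 1nM BAY 60-7550, PDE3CAT 1µM cilostazol, PDE4CAT rolipram, PDE5CAT 0.1µM sildenafil, PDE7A […], PDE8A1 10µM BRL-50481, PDE9A1 1µM SB 36216 and PDE11A1 dipyridamole.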

In test [10] the target is RAC-alpha serine/threonine-protein kinase (Homo sapiens) (UniProt P31749). As to the kind of experiment: Inhibition of basal level AKT phosphorylation in human MDA-MB-231 cells at 1 uM by ELISA. Format: cell-based.
Sequence of RAC-alpha serine/threonine-protein kinase (Homo sapiens) (P31749 whole entry): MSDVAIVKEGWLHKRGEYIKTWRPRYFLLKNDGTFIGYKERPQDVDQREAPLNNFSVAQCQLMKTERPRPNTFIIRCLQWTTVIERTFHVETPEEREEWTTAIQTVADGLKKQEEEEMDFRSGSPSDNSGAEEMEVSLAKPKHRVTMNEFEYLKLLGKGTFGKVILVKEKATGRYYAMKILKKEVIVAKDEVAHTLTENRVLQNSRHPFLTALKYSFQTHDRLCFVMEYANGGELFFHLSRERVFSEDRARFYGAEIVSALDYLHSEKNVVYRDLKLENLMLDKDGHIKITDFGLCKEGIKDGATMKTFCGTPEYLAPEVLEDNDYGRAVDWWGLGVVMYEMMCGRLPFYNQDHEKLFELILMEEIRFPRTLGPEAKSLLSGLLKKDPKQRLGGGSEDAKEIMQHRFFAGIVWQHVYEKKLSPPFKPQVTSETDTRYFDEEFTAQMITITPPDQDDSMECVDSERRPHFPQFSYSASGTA
For test [11], the target named is Mitogen-activated protein kinase; ERK1/ERK2 (Homo sapiens) (UniProt P27361+P28482). As to the kind of experiment: Inhibition of EGF-induced ERK1/2 phosphorylation in human MDA-MB-231 cells at 1 uM by ELISA. Format: cell-based.
Sequence of Mitogen-activated protein kinase; ERK1/ERK2 (Homo sapiens) (P27361 whole entry, looked up): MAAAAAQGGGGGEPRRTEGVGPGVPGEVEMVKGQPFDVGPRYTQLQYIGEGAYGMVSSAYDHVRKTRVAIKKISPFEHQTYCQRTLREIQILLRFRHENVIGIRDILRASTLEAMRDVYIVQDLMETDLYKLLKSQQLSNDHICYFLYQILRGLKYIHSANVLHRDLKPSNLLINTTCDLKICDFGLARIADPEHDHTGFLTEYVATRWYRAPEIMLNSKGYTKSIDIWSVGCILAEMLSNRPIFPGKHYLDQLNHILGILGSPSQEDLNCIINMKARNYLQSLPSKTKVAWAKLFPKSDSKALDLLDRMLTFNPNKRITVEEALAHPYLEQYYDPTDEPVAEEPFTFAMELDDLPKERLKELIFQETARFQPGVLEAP
Sequence of Mitogen-activated protein kinase; ERK1/ERK2 (Homo sapiens) (P28482 whole entry, looked up): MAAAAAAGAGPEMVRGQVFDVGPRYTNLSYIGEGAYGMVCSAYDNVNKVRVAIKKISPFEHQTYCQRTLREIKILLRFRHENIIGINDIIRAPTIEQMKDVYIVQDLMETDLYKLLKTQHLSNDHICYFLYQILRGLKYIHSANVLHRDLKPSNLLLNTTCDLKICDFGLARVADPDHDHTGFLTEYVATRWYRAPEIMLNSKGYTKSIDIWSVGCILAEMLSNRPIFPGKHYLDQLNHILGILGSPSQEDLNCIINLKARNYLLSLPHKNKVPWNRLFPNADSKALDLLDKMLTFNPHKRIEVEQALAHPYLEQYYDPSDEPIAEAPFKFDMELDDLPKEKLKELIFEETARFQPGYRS
The test system of test [12] is MCF7. As to the kind of experiment: Cytotoxicity against human […] cells assessed as cell viability at 5 uM by MTT assay in presence of z-IETD-FMK caspase-8 inhibitor. Format: functional, cell-based. The method in brief: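 Cells seeded 1×10^4/well in DMEM with 10% FBS, adhered overnight, serum-starved 4 h; pre-incubated 2 h with Z-IETD-FMK or Z-LEHD-FMK (10µM each), then 5μM compound for a further 24 h; viability by MTT.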

Test [13] has as its target Signal transducer and activator of transcription 3 (Homo sapiens) (UniProt P40763). In words: Inhibition of basal level STAT3 phosphorylation in human MDA-MB-231 cells at 1 uM by ELISA. Format: cell-based.
The target in test [14] is Mast/stem cell growth factor receptor Kit (Homo sapiens) (UniProt P10721). In words: Inhibition of cKit (unknown origin) at 10 uM. The method in brief: as §1
Sequence of Mast/stem cell growth factor receptor Kit (Homo sapiens) (P10721 whole entry): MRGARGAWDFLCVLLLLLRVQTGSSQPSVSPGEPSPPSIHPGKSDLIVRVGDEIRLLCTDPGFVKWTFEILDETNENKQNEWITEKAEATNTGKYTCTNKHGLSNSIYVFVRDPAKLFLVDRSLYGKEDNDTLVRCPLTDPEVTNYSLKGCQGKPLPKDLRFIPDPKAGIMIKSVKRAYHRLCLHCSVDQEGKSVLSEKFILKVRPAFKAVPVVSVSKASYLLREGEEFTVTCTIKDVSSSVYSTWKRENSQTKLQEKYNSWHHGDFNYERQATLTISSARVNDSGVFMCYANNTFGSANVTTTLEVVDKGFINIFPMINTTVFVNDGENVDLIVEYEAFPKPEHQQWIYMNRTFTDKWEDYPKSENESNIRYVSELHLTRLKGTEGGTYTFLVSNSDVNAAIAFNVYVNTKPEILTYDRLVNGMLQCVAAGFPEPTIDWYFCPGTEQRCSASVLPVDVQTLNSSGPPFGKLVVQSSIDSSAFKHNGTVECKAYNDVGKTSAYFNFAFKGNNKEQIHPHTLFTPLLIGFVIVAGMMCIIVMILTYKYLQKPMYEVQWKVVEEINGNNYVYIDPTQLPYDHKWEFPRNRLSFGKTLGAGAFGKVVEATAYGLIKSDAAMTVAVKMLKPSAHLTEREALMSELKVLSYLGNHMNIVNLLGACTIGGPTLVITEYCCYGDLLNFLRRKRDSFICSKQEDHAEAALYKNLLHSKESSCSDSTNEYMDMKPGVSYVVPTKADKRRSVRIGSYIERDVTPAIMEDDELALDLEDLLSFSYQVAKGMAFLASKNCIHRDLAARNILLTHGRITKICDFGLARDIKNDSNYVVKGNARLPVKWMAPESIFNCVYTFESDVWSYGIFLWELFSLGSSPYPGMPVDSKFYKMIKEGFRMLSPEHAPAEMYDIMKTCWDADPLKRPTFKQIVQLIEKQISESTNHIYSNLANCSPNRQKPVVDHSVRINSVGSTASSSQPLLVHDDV
The subject of test [15] is MDA-MB-231. In words: Inhibition of TGFbeta expression in human MDA-MB-231 cells at 5 uM by ELISA. Format: functional, cell-based.
In test [16] the target is Epidermal growth factor receptor (Homo sapiens) (UniProt P00533). As to the kind of experiment: Inhibition of EGF-induced EGFR phosphorylation at Tyr1045 in human MDA-MB-231 cells at 1 uM by ELISA. Format: cell-based.
Test [17] deals with T1, Signal transducer and activator of transcription 1-alpha/beta (Homo sapiens) (UniProt P42224).
T1 sequence (whole entry): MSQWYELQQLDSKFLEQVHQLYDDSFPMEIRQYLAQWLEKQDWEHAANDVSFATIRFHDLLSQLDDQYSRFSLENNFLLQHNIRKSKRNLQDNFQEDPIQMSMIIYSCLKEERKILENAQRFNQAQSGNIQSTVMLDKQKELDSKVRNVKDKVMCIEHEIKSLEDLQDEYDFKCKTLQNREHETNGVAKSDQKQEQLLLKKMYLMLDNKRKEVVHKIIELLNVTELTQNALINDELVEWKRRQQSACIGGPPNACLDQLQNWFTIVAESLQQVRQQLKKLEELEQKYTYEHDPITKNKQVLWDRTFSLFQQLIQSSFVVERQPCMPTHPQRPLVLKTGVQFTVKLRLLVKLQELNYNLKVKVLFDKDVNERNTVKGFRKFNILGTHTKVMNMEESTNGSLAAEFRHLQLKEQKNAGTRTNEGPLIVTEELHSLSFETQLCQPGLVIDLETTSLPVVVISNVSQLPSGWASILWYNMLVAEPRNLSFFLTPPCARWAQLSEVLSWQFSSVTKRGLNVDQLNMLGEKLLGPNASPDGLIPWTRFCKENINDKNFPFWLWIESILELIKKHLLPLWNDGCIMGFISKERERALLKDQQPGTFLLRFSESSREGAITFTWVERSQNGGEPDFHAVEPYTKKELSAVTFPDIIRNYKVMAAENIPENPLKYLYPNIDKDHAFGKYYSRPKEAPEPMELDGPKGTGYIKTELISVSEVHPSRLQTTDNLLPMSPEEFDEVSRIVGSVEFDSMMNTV
As to the kind of experiment: Inhibition of basal level STAT1 phosphorylation in human MDA-MB-231 cells at 1 uM by ELISA. In kind it is cell-based.

Test [18] has as its system MCF7. In words: Inhibition of INS expression in human MCF7 cells at 5 uM by ELISA. Format: functional, cell-based.
For test [19], the system named is MCF7. In words: Inhibition of TGFbeta expression in human MCF7 cells at 5 uM by ELISA. In kind it is functional, cell-based.
In test [20] the target is RAC-alpha serine/threonine-protein kinase (Homo sapiens) (UniProt P31749). In words: Inhibition of EGF-induced AKT phosphorylation in human MCF7 cells at 1 uM by ELISA. Format: cell-based.

Sequence of Signal transducer and activator of transcription 3 (Homo sapiens) (P40763 whole entry): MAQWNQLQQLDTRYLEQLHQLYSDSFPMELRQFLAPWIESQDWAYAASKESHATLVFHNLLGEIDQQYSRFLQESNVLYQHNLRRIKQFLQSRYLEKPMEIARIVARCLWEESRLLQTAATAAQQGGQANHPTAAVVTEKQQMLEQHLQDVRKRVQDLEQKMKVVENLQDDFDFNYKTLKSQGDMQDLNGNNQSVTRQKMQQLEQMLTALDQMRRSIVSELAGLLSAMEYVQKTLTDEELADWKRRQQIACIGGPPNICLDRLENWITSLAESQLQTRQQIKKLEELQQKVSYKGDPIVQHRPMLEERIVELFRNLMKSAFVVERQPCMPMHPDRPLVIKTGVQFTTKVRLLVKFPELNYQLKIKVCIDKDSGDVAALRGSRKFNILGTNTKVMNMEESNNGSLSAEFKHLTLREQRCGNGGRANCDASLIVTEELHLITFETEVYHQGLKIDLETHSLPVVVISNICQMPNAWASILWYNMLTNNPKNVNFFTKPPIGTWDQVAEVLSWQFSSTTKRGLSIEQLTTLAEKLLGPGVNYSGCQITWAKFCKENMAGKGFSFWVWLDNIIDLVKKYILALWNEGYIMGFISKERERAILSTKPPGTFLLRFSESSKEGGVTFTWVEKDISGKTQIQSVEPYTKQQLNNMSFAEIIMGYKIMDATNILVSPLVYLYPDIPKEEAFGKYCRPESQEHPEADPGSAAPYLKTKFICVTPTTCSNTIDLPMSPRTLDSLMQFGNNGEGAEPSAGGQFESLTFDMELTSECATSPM
Sequence of High affinity 3',5'-cyclic-AMP phosphodiesterase 7A (Homo sapiens) (Q13946 whole entry, canonical isoform): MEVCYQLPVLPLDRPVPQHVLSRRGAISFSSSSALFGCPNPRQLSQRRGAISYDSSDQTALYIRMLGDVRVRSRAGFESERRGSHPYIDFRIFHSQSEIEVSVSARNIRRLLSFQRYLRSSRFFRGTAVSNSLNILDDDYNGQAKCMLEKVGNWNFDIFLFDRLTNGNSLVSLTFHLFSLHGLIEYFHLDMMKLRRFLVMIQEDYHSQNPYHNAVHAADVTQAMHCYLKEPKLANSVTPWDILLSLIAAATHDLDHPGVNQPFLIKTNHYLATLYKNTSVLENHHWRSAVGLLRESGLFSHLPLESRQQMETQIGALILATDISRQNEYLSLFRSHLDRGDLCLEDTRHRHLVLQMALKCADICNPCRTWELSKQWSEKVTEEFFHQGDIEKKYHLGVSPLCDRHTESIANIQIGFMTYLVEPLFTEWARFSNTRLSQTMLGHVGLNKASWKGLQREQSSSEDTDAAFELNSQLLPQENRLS

For the compound `CCN(CC)CCO/N=C(\c1ccc(SC)cc1)c1cccc2ccccc12.O=C(O)C(=O)O`, the Activity was determined as 13.88% in the test on MCF7 [1], 88% in the test with MDA-MB-231 [2] and 0.4% in the test on MCF7 [4]. In test [3], this compound came in with a 50% inhibitory concentration (IC50) of 50 µM.

Regarding `CCN(CC)CCO/N=C(\c1ccc(SC)cc1)c1cccc2ccccc12`, the outcome in the test on MDA-MB-231 [5] was Active. Further, the inhibition entry in test [6], in [11], in [16] and in test [20] was “Active” each time. For the same compound, the inhibition entry (with MDA-MB-231 [7]; in test [8]; in test [9]; in test [10]; in test [13]; in [14]) was “inactive” each time. For the same compound, the inhibition result (in the test on MDA-MB-231 [15]; in test [17]; in the test on MCF7 [18]; with MCF7 [19]) was “inactive” in each case. For the same compound, the result in the test on MCF7 [12] was inactive.

Usually IC50 stands for the concentration that gives 50% inhibition. Read a low IC50 as higher potency.
